Test results reported in ChEMBL document CHEMBL1165920, “Structural determinants for the inhibitory ligands of orotidine-5'-monophosphate decarboxylase” (Bioorg Med Chem, 2010).
Activity calls are given as the source filed them. The calls are words filed in the database; no cut-off is given here.

Columns and labels:
[1] = biological target: T1, Orotidine 5'-phosphate decarboxylase (Saccharomyces cerevisiae S288c, UniProt P03962); experiment: Inhibition of Saccharomyces cerevisiae uridine 5'-monophosphate synthase after overnight incubation at room temperature by VP-ITC microcalorimetry
T1 sequence (P03962 whole entry): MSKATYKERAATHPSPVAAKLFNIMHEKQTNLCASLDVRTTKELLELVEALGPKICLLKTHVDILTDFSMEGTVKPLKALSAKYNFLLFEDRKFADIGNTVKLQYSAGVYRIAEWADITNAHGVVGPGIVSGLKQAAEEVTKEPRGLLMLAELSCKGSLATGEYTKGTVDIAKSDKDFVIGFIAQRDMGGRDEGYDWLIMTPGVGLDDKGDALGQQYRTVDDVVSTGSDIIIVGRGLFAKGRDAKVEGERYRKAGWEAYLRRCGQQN

[2] = biological target: Orotidine 5'-phosphate decarboxylase (Methanobacterium thermoautotrophicum) (UniProt O26232); experiment: Competitive inhibition of Methanothermobacter thermautotrophicus uridine 5'-monophosphate synthase after overnight incubation at room temperature by Lineweaver-Burke plot analysis
Orotidine 5'-phosphate decarboxylase (Methanobacterium thermoautotrophicum), sequence (O26232 whole entry, looked up): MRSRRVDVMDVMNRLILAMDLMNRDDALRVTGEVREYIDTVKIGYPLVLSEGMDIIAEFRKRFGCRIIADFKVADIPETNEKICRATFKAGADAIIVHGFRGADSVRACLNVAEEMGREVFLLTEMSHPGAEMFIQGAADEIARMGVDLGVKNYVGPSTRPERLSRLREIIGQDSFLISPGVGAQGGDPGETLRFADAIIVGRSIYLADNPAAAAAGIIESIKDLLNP
Procedure, shortened: (§1)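 Isothermal titration calorimetry with Mt ODCase (final 20 nM). Enzyme stock was kept in 50 mM Tris pH 7.5, 20 mM DTT, 40 mM NaCl overnight at rt. Assay buffer was degassed 50 mM Tris pH 7.5 with 1 mM DTT. Run at 55 °C, started by injecting 5 mM OMP in 50 mM Tris. Inhibitor series spanned 5–40 µM or 0.5–5 mM. Competitive Ki was derived from Ki(app) = Ki(1+[S]/KM).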

[3] = biological target: Orotidine 5'-phosphate decarboxylase (Methanobacterium thermoautotrophicum, UniProt O26232); experiment: Inhibition of Methanothermobacter thermautotrophicus uridine 5'-monophosphate synthase after overnight incubation at room temperature by VP-ITC microcalorimetry; procedure, shortened: as §1
Orotidine 5'-phosphate decarboxylase (Methanobacterium thermoautotrophicum, UniProt O26232), sequence (O26232 whole entry): as the sequence (O26232 whole entry, looked up) above

[4] = Inhibition of Helicobacter pylori uridine 5'-monophosphate synthase after overnight incubation at room temperature by VP-ITC microcalorimetry
Procedure, shortened: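 Reversible inhibition measured by ITC with Hp ODCase (final 60 nM) and 20 µM OMP substrate. Assay buffer was degassed 50 mM Tris pH 7.5 with 1 mM DTT. Inhibitor series were 0.25–1.5 µM or 0.25–2.5 mM. Ki was fitted as competitive from Ki(app) = Ki(1+[S]/KM).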

[5] = biological target: T1, Orotidine 5'-phosphate decarboxylase; experiment: Inhibition of Saccharomyces cerevisiae uridine 5'-monophosphate synthase
[6] = biological target: T2, Orotidine phosphate decarboxylase (Plasmodium falciparum) (UniProt Q8T6J6); settings: 0.5 to 5 mM
T2 sequence (whole entry): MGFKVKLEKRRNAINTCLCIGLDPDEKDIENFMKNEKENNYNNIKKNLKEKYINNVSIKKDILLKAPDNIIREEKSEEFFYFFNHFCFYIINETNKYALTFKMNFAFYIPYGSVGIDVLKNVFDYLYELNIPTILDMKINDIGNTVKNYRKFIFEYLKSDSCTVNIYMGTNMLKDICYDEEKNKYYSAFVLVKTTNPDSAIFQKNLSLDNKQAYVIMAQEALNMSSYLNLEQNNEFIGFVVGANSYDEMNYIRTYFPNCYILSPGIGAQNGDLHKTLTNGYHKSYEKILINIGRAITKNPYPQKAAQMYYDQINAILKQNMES

Compound	Ki [1] [nM]	inhibition [2]	Ki [3] [nM]	Ki [4] [nM]	Ki [5] [nM]	inhibition [6]
NC(=O)c1[nH]nc([C@@H]2O[C@H](COP(=O)(O)O)[C@@H](O)[C@H]2O)c1O	5	Active	6200	130	–	–
O=c1cc(O)n([C@@H]2O[C@H](COP(=O)(O)O)[C@@H](O)[C@H]2O)c(=O)[nH]1	0.009	–	–	–	0.0088	–
N#Cc1cc(=O)[nH]c(=O)n1[C@@H]1O[C@H](COP(=O)(O)O)[C@@H](O)[C@H]1O	–	–	–	–	–	Active
